The subject of series [1] is Mus musculus. The series can be described thus: Hepatotoxicity in Balb/c mouse infected with Trypanosoma cruzi MHOM/Pe/2011/Arequipa DTU 5 trypamastigotes assessed as increase in ratio of serum ALT to GPT level at 20 mg/kg, po once daily for 5 consecutive days starting from day 75 post infection measured on day 81 post infection by biochemical analysis relative to control. The class given is toxicity, organism-based. Particulars: in vivo.

Series [2] concerns Mus musculus. Briefly: Hepatotoxicity in Balb/c mouse infected with Trypanosoma cruzi MHOM/Pe/2011/Arequipa DTU 5 trypamastigotes assessed as increase in ratio of serum AST to GOT level at 20 mg/kg, po once daily for 5 consecutive days starting from day 10 post infection measured on day 127 post infection by biochemical analysis relative to control. The class given is toxicity, organism-based. Particulars: in vivo.

In series [3] the test system is Trypanosoma cruzi. Briefly: Antitrypanosomal activity against Trypanosoma cruzi MHOM/Pe/2011/Arequipa DTU 5 trypamastigotes infected in Balb/c mouse assessed as reduction in parasitaemia reactivation in esophagus tissue at 20 mg/kg, po pretreated once daily for 5 consecutive days starting from day 10 post infection followed by cyclophosphamide-induced immunosuppression on day 100 post infection every 4 days for a maximum of 3 doses measured on day 127 post infection by PCR method. It counts as functional. On the set-up: scale not given: the % may be the effect or the level left. The essentials:
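Necropsy on day 127 pi after oral treatment and cyclophosphamide immunosuppression. Tissue DNA was amplified by PCR targeting the ~300 bp T. cruzi SOD gene, 200 nM each primer, 30 cycles with 55.5 °C annealing. Products run on 2 % agarose; positive organs counted out of six mice.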

The subject of series [4] is Mus musculus. Briefly: Cardiotoxicity in Balb/c mouse infected with Trypanosoma cruzi MHOM/Pe/2011/Arequipa DTU 5 trypamastigotes assessed as decrease in serum LDH level at 20 mg/kg, po once daily for 5 consecutive days starting from day 75 post infection measured on day 81 post infection by biochemical analysis relative to control. Particulars: in vivo. On the set-up: scale not given: the % may be the effect or the level left. It counts as toxicity, organism-based. In short, it runs like this:
(§1)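 Serum clinical chemistry in Arequipa-infected female BALB/c mice. Oral 20 mg·kg-1 per day for 5 days, started day 10 or day 75 pi. Samples taken at day 16 pi or day 81 pi, and on necropsy day. Markers: CK-MB and LDH (U/L), AST, ALT and alkaline phosphatase (U/L), total bilirubin. Results scored relative to infected untreated controls; uninfected reference n = 15.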

The test system of series [5] is Trypanosoma cruzi. The series can be described thus: Antitrypanosomal activity against Trypanosoma cruzi MHOM/Pe/2011/Arequipa DTU 5 trypamastigotes infected in Balb/c mouse assessed as reduction in Ig-G level in serum at 20 mg/kg, po once daily for 5 consecutive days starting from day 10 post infection measured on day 16 post infection by ELISA. It counts as functional, organism-based. In short, it runs like this: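 Female BALB/c mice (8-10 weeks, 20-25 g), six per group, infected i.p. with 5 x 10^5 Arequipa bloodstream trypomastigotes. Compound was given orally once daily for 5 days from day 10 or day 75 pi, at 20 mg·kg-1 per day in 5 % DMSO/0.5 % HPMC. Anti-T. cruzi IgG in serum was measured by ELISA with Fe-SOD antigen, read as OD 490 nm.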

Series [6] deals with Mus musculus. Briefly: Hepatotoxicity in Balb/c mouse infected with Trypanosoma cruzi MHOM/Pe/2011/Arequipa DTU 5 trypamastigotes assessed as change in ratio of serum ALT to GPT level at 20 mg/kg, po once daily for 5 consecutive days starting from day 75 post infection measured on day 127 post infection by biochemical analysis relative to control. The class given is toxicity, organism-based. Particulars: in vivo. In short, it runs like this:
as §1

Series [7] concerns Mus musculus. The series can be described thus: Hepatotoxicity in Balb/c mouse infected with Trypanosoma cruzi MHOM/Pe/2011/Arequipa DTU 5 trypamastigotes assessed as increase in ratio of serum AST to GOT level at 20 mg/kg, po once daily for 5 consecutive days starting from day 75 post infection measured on day 127 post infection by biochemical analysis relative to control. The class given is toxicity, organism-based. Particulars: in vivo.

The test system of series [8] is Mus musculus. Briefly: Hepatotoxicity in Balb/c mouse infected with Trypanosoma cruzi MHOM/Pe/2011/Arequipa DTU 5 trypamastigotes assessed as increase in alkaline phosphatase level at 20 mg/kg, po once daily for 5 consecutive days starting from day 75 post infection measured on day 127 post infection by biochemical analysis relative to control. Particulars: in vivo. The class given is toxicity, organism-based.

Series [9] relates to Mus musculus. Briefly: Hepatotoxicity in Balb/c mouse infected with Trypanosoma cruzi MHOM/Pe/2011/Arequipa DTU 5 trypamastigotes assessed as change in alkaline phosphatase level at […], po once daily for 5 consecutive days starting from day 10 post infection measured on day 16 post infection by biochemical analysis relative to control. The following applies: in vivo. It counts as toxicity, organism-based. In short, it runs like this: as §1

Series [10] relates to Trypanosoma cruzi. Briefly: Antitrypanosomal activity against Trypanosoma cruzi MHOM/Pe/2011/Arequipa DTU 5 epimastigotes assessed as effect on parasite glycolytic pathway by measuring increase in succinate excretion at IC25 after 72 hrs by 1H NMR method relative to control. The class given is functional. The essentials:
(§2)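 Arequipa epimastigotes exposed at IC25 for 72 h alongside an untreated control. Excreted catabolites were analysed by 1H NMR, and each peak is reported as % variation versus the control. Three separate determinations.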

Series [11] concerns Trypanosoma cruzi. Briefly: Antitrypanosomal activity against Trypanosoma cruzi MHOM/Pe/2011/Arequipa DTU 5 epimastigotes assessed as effect on parasite glycolytic pathway by measuring ethanol excretion at IC25 after 72 hrs by 1H NMR method. It counts as functional, organism-based. In short, it runs like this: as §2
Series [12] concerns Mus musculus. Briefly: Cardiotoxicity in Balb/c mouse infected with Trypanosoma cruzi MHOM/Pe/2011/Arequipa DTU 5 trypamastigotes assessed as change in serum LDH level at 100 mg/kg, po once daily for 5 consecutive days starting from day 10 post infection measured on day 16 post infection by biochemical analysis relative to control. It counts as toxicity, organism-based. The following applies: in vivo.

Series [13] concerns Trypanosoma cruzi. The series can be described thus: Antitrypanosomal activity against Trypanosoma cruzi MHOM/Pe/2011/Arequipa DTU 5 trypamastigotes infected in Balb/c mouse assessed as reduction in parasitaemia reactivation at 100 mg/kg, po pretreated once daily for 5 consecutive days starting from day 75 post infection followed by cyclophosphamide-induced immunosuppression on day 100 post infection every 4 days for a maximum of 3 doses measured up to 1 week post immunosuppression by Neubauer chamber method. The class given is functional, organism-based.

Series [14] deals with Trypanosoma cruzi. The series can be described thus: Antitrypanosomal activity against Trypanosoma cruzi MHOM/Pe/2011/Arequipa DTU 5 trypamastigotes infected in Balb/c mouse assessed as reduction in parasitaemia reactivation in spleen tissue at 100 mg/kg, po pretreated once daily for 5 consecutive days starting from day 75 post infection followed by cyclophosphamide-induced immunosuppression on day 100 post infection every 4 days for a maximum of 3 doses measured on day 127 post infection by PCR method. The class given is functional. On the set-up: scale not given: the % may be the effect or the level left.

Series [15] concerns Mus musculus. The series can be described thus: Nephrotoxicity in Balb/c mouse infected with Trypanosoma cruzi MHOM/Pe/2011/Arequipa DTU 5 trypamastigotes assessed as change in urea level in serum at […], po once daily for 5 consecutive days starting from day 75 post infection measured on day 127 post infection by biochemical analysis relative to control. It counts as toxicity, organism-based. The following applies: in vivo.

Series [16] concerns Trypanosoma cruzi. Briefly: Antitrypanosomal activity against Trypanosoma cruzi MHOM/Pe/2011/Arequipa DTU 5 trypamastigotes infected in Balb/c mouse assessed as reduction in parasitaemia reactivation in stomach tissue at 100 mg/kg, po pretreated once daily for 5 consecutive days starting from day 75 post infection followed by cyclophosphamide-induced immunosuppression on day 100 post infection every 4 days for a maximum of 3 doses measured on day 127 post infection by PCR method. The arrangement: scale not given: the % may be the effect or the level left. It counts as functional.

Series [17] has as its system Trypanosoma cruzi. The series can be described thus: Antitrypanosomal activity against Trypanosoma cruzi MHOM/Pe/2011/Arequipa DTU 5 epimastigotes assessed as effect on parasite glycolytic pathway by measuring decrease in succinate excretion at IC25 after 72 hrs by 1H NMR method. The class given is functional, organism-based. In short, it runs like this: as §2
Series [18] has as its system Mus musculus. Briefly: Nephrotoxicity in Balb/c mouse infected with Trypanosoma cruzi MHOM/Pe/2011/Arequipa DTU 5 trypamastigotes assessed as increase in urea level in serum at […], po once daily for 5 consecutive days starting from day 10 post infection measured on day 16 post infection by biochemical analysis relative to control. It counts as toxicity, organism-based. Particulars: in vivo.

Active and inactive are the calls of the source. The rule behind the calls is not given here.

As to `O=C(Cn1ccnc1[N+](=O)[O-])NCc1ccccc1` [BENZNIDAZOLE], the Activity entry is listed as “<= 20%” in the series on Mus musculus [1]; greater than 40% in the series with Mus musculus [2]; 33% in the series on Trypanosoma cruzi [3]; “<= 30%” with Mus musculus [4]; less than 10% in the series on Mus musculus [6]; “<= 10%” in the series on Mus musculus [7]. Besides, the Activity result in the series on Mus musculus [8] was “<= 20%”. In the series on Trypanosoma cruzi [5], the outcome was Active.
For the molecule `COc1ccc(C(=O)CCN2CCN(c3ccc([N+](=O)[O-])cc3)CC2)cc1`, the Activity was less than 10% with Mus musculus [9], greater than 20% in the series on Trypanosoma cruzi [10] and less than 10% in the series with Mus musculus [12]. The outcome in the series on Trypanosoma cruzi [11] was inactive. The outcome with Trypanosoma cruzi [13] was Active.
`COc1ccc(C(=O)CCN2CCN(c3ccc(Cl)cc3)CC2)cc1`: the Activity is 78% in the series with Trypanosoma cruzi [14], 200% in the series on Trypanosoma cruzi [10], less than 10% with Mus musculus [15] and 78% with Trypanosoma cruzi [16]. Further, in the series on Trypanosoma cruzi [11], the outcome was inactive.
In the case of `COc1ccc(C(=O)CCN2CCN(c3ccc(F)cc3)CC2)cc1`, the result with Trypanosoma cruzi [17] and in the series with Trypanosoma cruzi [13] was Active. The Activity result is reported as “<= 30%” with Mus musculus [18] and less than 10% with Mus musculus [12].

For the origin of these results see ChEMBL document CHEMBL4118256, “Second Generation of Mannich Base-Type Derivatives with in Vivo Activity against Trypanosoma cruzi” (J Med Chem, 2018).
